Experimental data collected from several papers.
Each line is one published result; the experiments were not run side by side.
Read-out: cell growth or viability

| SMILES | cell line | test | conditions | endpoint | result |
| --- | --- | --- | --- | --- | --- |
| C=CC(=O)NC1CCN(c2ncc3ncnc(Nc4ccc(Oc5ccc6c(c5)ncn6C)c(C)c4)c3n2)CC1 | 647-V | – | – | EC50 | 2.32 µM |
| CC(C)c1ccccc1[C@@H]1CCCN1C1CC2(CCN(c3ccc(C(=O)NS(=O)(=O)c4ccc(NC[C@H]5CC[C@](C)(O)CC5)c([N+](=O)[O-])c4)c(Oc4cnc5[nH]ccc5c4)c3)CC2)C1 | KMS-12-PE | ATP luminescence | 48 h | IC50 | 0.00086 µM |
| Cn1cc(-n2cnc3c(NCc4nc5cc(Cl)c(Cl)cc5[nH]4)nc(N4CCOCC4)nc32)cn1 | MDA-MB-468 | – | 5 days | EC50 | 0.00921 µM |
| Cc1nc(Nc2ccc3c(c2)/C(=C/c2ccccc2)C(=O)N3C)c2ccccc2n1 | BEAS-2B | MTT | – | IC50 | 20.1 µM |
| C[C@@H]1CN(c2ccc(-c3cc(C(=O)NCCOCCOCCOCCOCCOCCOCCNC(=O)/C=C/c4[nH]cc(C(=O)N[C@@H](CC(N)=O)c5ccc(F)c(Cl)c5)c4-c4ccc(Cl)cc4F)ccc3F)cc2NC(=O)c2ccc(F)cc2C(F)(F)F)C[C@H](C)N1C | MV4-11 | – | 4.64 µM, 5 days | viability | 43.9% |
| Cc1nc(Nc2ccc3c(c2)C(C)(C)C(=O)N3)c2ccccc2n1 | BEAS-2B | MTT | – | IC50 | 38.4 µM |
| Cc1noc2c1-c1ccccc1C(c1ccc(Cl)cc1)=N[C@H]2CC(N)=O | MV4-11 | ATP luminescence | 72 h | IC50 | 0.412 µM |
| CN1Cc2c(N)cccc2C(=O)N1C1CCC(=O)NC1=O (stereo not drawn) | MV4-11 | CCK-8 | 96 h | IC50 | < 0.33 µM |
| C[C@@H]1CN(c2ccc(-c3cc(C(=O)NCCOCCOCCOCCOCCNC(=O)Cn4cc(-c5[nH]cc(C(=O)N[C@@H](CC(N)=O)c6ccc(F)c(Cl)c6)c5-c5ccc(Cl)cc5F)cn4)ccc3F)cc2NC(=O)c2c[nH]c(=O)cc2C(F)(F)F)C[C@H](C)N1C | MV4-11 | – | 4.64 µM, 5 days | viability | 27% |
| Cc1nc(Nc2ccc3c(c2)CC(=O)N3)c2ccccc2n1 | BEAS-2B | MTT | – | IC50 | 8.76 µM |
| CC1(C)CCC(CN2CCN(c3ccc(C(=O)NS(=O)(=O)c4ccc(NCC5CCOCC5)c([N+](=O)[O-])c4)c(Oc4cnc5[nH]ccc5c4)c3)CC2)=C(c2ccc(Cl)cc2)C1 | MV4-11 | ATP luminescence | 48 h | IC50 | 0.012 µM |
| COc1cc2ncnc(Nc3ccc4c(c3)/C(=C/c3ccccc3)C(=O)N4)c2cc1OC | BEAS-2B | MTT | – | IC50 | 17.5 µM |
| C=CC(=O)N1C[C@@H](n2nc(C#Cc3c(F)cc4c(ncn4C4CC4)c3F)c(C(N)=O)c2NC)C[C@@H]1COC | RBE | MTT | 72 h | IC50 | > 1 µM |
| Cc1c(C(=O)O)ccc2c3n(nc12)[C@@H]1[C@H](C3)N(CC2CC2)[C@@]2(C(=O)Nc3cc(Cl)ccc32)[C@H]1c1cccc(Cl)c1F | human Fibroblast | ATP luminescence | – | IC50 | 0.012 µM |
| Cc1nc(Nc2ccc3c(c2)/C(=C/c2ccccc2C)C(=O)N3)c2ccccc2n1 | BEAS-2B | MTT | – | IC50 | 8.74 µM |
